The target in assay [1] is T1, Asparagine synthetase [glutamine-hydrolyzing] (Rattus norvegicus) (UniProt P49088).
T1 sequence (whole entry): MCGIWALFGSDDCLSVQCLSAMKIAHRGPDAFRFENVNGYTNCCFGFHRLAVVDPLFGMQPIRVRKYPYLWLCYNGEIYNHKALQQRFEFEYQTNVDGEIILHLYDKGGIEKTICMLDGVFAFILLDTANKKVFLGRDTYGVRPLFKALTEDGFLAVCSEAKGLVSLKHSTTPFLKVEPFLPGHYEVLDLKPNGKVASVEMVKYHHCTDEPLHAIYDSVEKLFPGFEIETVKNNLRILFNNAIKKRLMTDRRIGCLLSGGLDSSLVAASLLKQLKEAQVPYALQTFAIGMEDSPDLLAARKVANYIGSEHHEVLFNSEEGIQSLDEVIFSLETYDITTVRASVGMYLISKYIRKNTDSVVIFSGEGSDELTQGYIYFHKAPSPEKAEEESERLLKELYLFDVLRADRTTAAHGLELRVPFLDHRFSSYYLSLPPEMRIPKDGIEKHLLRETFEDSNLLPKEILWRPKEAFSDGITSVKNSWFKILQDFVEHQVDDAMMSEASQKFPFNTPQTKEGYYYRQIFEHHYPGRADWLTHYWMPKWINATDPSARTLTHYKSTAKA
Kind of assay: Inhibition of asparagine synthetase isolated from rat bearing Novikoff hepatoma cells using [14C]-L-aspartic acid as substrate at 2 mM incubated 15 mins prior to substrate addition measured after 30 mins. An outline of the steps:
(§1)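 ASase partially purified from excised rat Novikoff hepatoma (specific activity 0.51 μmol asparagine/mg protein/30 min). Enzyme and inhibitor were preincubated with 100 μmol Tris at pH 8.0 for 15 min at 37 °C. L-glutamine (20.0 μmol), L-aspartic acid (2.0 μmol) and L-aspartic acid-¹⁴C (2×10⁶ dpm) were then added and incubated 30 min at 37 °C. Isolated L-asparagine-¹⁴C was counted by scintillation. Percent inhibition came from duplicates on three separate days with fresh inhibitor solutions.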

Assay [2] deals with T1, Asparagine synthetase [glutamine-hydrolyzing] (Rattus norvegicus). As to the kind of experiment: Competitive inhibition of rat asparagine synthetase using L-aspartic acid as substrate incubated 15 mins prior to substrate addition measured after 30 mins by double reciprocal plot analysis. An outline of the steps:
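Partially purified rat Novikoff hepatoma ASase was preincubated with inhibitor in Tris at pH 8.0 for 15 min at 37 °C. L-glutamine was then added with L-aspartic acid varied at 0.25, 0.50, 1.0 and 2.0 mM final, plus ¹⁴C-aspartate (2×10⁶ dpm/tube, 206 mCi/mmol), and incubated 30 min at 37 °C. L-asparagine-¹⁴C was measured. Double-reciprocal plots were fitted by least-squares regression.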

Assay [3] deals with T2, Asparagine synthetase [glutamine-hydrolyzing] (Mus musculus) (UniProt Q61024).
T2 sequence (whole entry): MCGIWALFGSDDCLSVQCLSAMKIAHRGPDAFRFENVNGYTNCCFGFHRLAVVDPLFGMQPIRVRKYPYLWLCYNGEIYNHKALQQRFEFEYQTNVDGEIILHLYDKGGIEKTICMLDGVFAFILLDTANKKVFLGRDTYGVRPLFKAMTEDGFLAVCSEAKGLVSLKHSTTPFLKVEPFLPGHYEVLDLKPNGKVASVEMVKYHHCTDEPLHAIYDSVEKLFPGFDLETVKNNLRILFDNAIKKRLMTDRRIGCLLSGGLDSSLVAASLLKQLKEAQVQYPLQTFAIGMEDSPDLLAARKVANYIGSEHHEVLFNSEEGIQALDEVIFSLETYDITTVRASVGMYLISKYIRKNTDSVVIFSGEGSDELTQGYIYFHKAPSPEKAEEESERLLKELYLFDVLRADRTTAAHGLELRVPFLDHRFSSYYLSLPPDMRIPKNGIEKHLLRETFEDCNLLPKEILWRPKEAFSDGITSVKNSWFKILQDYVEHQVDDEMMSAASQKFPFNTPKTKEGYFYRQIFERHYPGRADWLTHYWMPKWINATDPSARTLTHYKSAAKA
As to the kind of experiment: Inhibition of asparagine synthetase in mouse L5178Y/AR cells at 10 mM. It is filed as cell-based.

In the next assay the test system is P388. As to the kind of experiment: Antitumor activity against mouse P388 cells […] in mouse assessed as increase in life span. The format is functional. An outline of the steps:
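In vivo screen run by the National Cancer Institute Drug Research and Development Program in CDF₁ mice bearing P-388 lymphocytic leukemia, an asparaginase-resistant line. The read-out was increase in life span.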

Assay [4] has as its target T1, Asparagine synthetase [glutamine-hydrolyzing] (Rattus norvegicus). Kind of assay: Inhibition of asparagine synthetase isolated from rat bearing Novikoff hepatoma cells using [14C]-L-aspartic acid as substrate at 1 mM incubated 15 mins prior to substrate addition measured after 30 mins. An outline of the steps: as §1
In assay [5] the target is T2, Asparagine synthetase [glutamine-hydrolyzing] (Mus musculus). Kind of assay: Inhibition of asparagine synthetase in mouse L5178Y/AR cells at 1 mM. The format is cell-based.
The target in assay [6] is T3, Asparagine synthetase [glutamine-hydrolyzing] (Homo sapiens) (UniProt P08243).
T3 sequence (whole entry): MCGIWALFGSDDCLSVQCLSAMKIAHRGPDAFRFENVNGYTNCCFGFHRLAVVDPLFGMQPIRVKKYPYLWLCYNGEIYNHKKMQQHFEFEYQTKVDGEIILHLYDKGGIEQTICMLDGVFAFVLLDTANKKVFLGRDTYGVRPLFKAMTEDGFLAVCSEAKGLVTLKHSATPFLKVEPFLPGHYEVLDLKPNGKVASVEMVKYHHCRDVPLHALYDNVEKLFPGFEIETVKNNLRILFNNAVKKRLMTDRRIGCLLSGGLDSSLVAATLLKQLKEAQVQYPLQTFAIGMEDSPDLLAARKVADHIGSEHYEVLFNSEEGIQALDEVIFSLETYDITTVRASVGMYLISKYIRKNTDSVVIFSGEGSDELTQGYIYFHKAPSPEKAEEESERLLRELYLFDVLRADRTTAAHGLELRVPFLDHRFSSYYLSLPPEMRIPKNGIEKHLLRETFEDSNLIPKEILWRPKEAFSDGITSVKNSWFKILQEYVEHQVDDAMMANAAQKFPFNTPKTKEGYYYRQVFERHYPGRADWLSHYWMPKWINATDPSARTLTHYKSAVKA
Kind of assay: Inhibition of asparagine synthetase in human KB cells at 1 mM. The format is cell-based.

This note sets out measurements from ChEMBL document CHEMBL3243960.

The structures appear in SMILES notation. Activity calls are given as the source filed them. The calls are words filed in the database; no cut-off is given here.

By inhibition is commonly meant the share of the control response that was lost under treatment. In assay [1], `N[C@@H](CC(=O)NO)C(=O)O` returned an inhibition of 15.8%. Further, the inhibition entry in assay [2] was “inactive”.

Molecule `N[C@@H](CS(N)(=O)=O)C(=O)O` had an inhibition in assay [1] of 25.8%.

Regarding `CCOC(=O)/C=C/C(=O)NNS(=O)(=O)C[C@H](N)C(=O)O`, the inhibition in assay [1] is 37.3%. Besides, the inhibition entry in assay [3] is “inactive”. Also, the outcome in the assay with P388 was inactive.

`N[C@@H](CS(=O)(=O)NCc1ccc(S(=O)(=O)F)cc1)C(=O)O` registered an inhibition in assay [1] of 29.5%. Also, in assay [3], the inhibition entry is “inactive”.

With `N[C@@H](CS(=O)(=O)NO)C(=O)O`, the inhibition in assay [4] came out at 77.6%; in assay [1], 96.5%; in assay [5], 23%; in assay [3], 81%. The inhibition entry in assay [2] was “Active”. In the assay on P388, the result was inactive.

For `NC(CC(=O)NO)C(=O)O` (racemic), the inhibition in assay [6] came out at 36%.

In assay [1], `N[C@@H](CS(=O)(=O)NCCCl)C(=O)O` displayed an inhibition of 0%. Moreover, the inhibition result in assay [5] was “inactive”.

Molecule `N[C@@H](CS(=O)(=O)NNC(=O)c1ccc(S(=O)(=O)F)cc1)C(=O)O` registered an inhibition in assay [1] of 43.1%. Further, the inhibition entry in assay [3] is “inactive”.
